High-throughput results: PubChem, several laboratories
Sampled rows, rich in hits. Any-hit rate of the full collection: about 3.5%.
MEKK3 PB1 HTS: modulators of MEKK3-MEK5 PB1 binding, primary screen, biochemical, wildtype MEKK3, multiplex bead flow cytometry, Alexa488-MEK5; AID 1529, 2009; bead-based flow cytometry, Alexa488-MEK5 binding to MEKK3; actives lie on both sides; 0 = blocked by unlabeled MEK5, 100 = vehicle; binding response (% of control), % at 10 µM; Mitogen-activated protein kinase kinase kinase 3 (Homo sapiens), Q99759; actives 1.4% (n = 290,000);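 active = binding response more than 3 SD above or below the average of its plate-row segment, actives on both sides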;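 note: Alexa488 bead fluorescence after subtracting the streptavidin-only scavenger bead signal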
Target sequence (Q99759 whole entry, looked up): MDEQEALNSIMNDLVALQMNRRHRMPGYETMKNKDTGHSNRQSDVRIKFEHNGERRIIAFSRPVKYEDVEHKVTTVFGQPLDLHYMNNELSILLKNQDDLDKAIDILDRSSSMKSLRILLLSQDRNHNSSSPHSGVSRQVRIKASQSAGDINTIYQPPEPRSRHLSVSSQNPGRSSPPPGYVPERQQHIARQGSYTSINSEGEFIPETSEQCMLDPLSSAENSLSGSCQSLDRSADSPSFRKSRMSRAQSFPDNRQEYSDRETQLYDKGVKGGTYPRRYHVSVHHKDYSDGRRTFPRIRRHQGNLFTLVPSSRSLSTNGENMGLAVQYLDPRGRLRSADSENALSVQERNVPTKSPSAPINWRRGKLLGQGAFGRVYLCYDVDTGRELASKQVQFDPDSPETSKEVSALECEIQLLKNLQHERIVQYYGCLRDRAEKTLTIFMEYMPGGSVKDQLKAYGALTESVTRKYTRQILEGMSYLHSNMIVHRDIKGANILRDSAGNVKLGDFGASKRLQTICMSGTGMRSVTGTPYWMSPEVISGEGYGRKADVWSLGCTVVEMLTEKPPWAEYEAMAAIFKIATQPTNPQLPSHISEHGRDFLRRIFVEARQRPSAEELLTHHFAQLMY
MEKK2mut PB1 HTS: MEK5 binding signal on mutant MEKK2 PB1, primary screen, biochemical, multiplex bead flow cytometry, Alexa488-MEK5 | percent response, % at 10 µM | Alexa488-MEK5 binding to MEKK2 mutant | actives 0.35% (n = 290,000); in the data active = percent response above about 24%, passing the limit was not always enough
WT yeast gro inh: growth inhibition of WT strain, primary screen, mitochondrial fusion inhibitor project, WT and mutant strains, chemical genetic. actives 2.1% (n = 190,000). inhibition, % at 10 µM. mitochondrial fusion phenotypic screen; in the data active = inhibition above about 58%; tested in S. cerevisiae
ABCG2 block: ABCG2 efflux pump inhibitors, primary screen, multiplex with ABCB1, IgMXP3 cells, flow cytometry. Broad substrate specificity ATP-binding cassette transporter ABCG2 (Homo sapiens), Q9UNQ0. JC-1 efflux. inhibition, % at 6.6 µM. actives 0.1% (n = 190,000);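 active = inhibition above 80%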;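 note: 0% = DMSO and 100% = nicardipine control wells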
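material = IgMXP3 (ABCG2) plus far-red-tagged CCRF-Adr (ABCB1) cells | amount = 3 million cells/mL, equal mix of both lines | also added = JC-1 transporter substrate | dosing = one concentration, 6.6 µM final | schedule = 10 min at 25 °C | measured by = flow cytometric JC-1 green MFI at 530 nm | read-out basis = percent efflux inhibition, scaled nicardipine 100% to DMSO 0%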
ABCB1 inh: ABCB1 efflux pump inhibitors, primary screen, cell-based, multiplex, flow cytometry, ABCG2 counter-screen. ATP-dependent translocase ABCB1 (Homo sapiens), P08183. CCRF-Adr cells, JC-1 efflux. inhibition, % at 6.6 µM. actives 0.067% (n = 190,000). AID 1326, 2008; in the data active = inhibition above about 40%;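 note: 0% = vehicle and 100% = reference inhibitor; higher value means more JC-1 retained so stronger ABCB1 efflux block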
MEKK2 WT-MEK5: modulators of MEK5 binding to wildtype MEKK2, primary screen, biochemical, multiplex bead flow cytometry, Alexa488-MEK5 | Mitogen-activated protein kinase kinase kinase 2 (Homo sapiens), Q9Y2U5 | Alexa488-MEK5 binding to MEKK2 WT; actives lie on both sides | binding response (% of control), % at 10 µM | actives 1.1% (n = 290,000); in the data active = binding response below about 67% or above about 130%
MEKK2wt confirm: modulators of MEK5 binding to wildtype MEKK2, confirmation, biochemical, single concentration, multiplex bead flow cytometry. AID 1892, 2009. binding response (% of control), % at 10 µM. Alexa488-MEK5 binding to MEKK2 WT; actives lie on both sides. actives 2.4% (n = 5,900). shares compounds with MEKK3 PB1 HTS; in the data active = binding response below about 16% or above about 210%; inactive = in between
MEKK2mut confirm: mutant MEKK2 PB1-MEK5 binding signal retest – biochemical, single concentration, multiplex bead flow cytometry, confirmation | actives 2% (n = 5,900) | shares compounds with MEKK3 PB1 HTS | percent response, % at 10 µM | Alexa488-MEK5 binding to MEKK2 mutant | AID 1893, 2009; in the data active = percent response mostly above about 71%, no sharp cut-off; inactive = mostly below about 38%;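 note: higher means compound restores mutant binding toward wildtype level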
MEKK3-MEK5 inh: MEKK3 wild-type PB1 binding to MEK5, inhibitors, confirmation, biochemical, bead multiplex flow cytometry, single concentration, wildtype; shares compounds with MEKK3 PB1 HTS; Alexa488-MEK5 binding to MEKK3; active compounds read low; binding response (% of control), % at 10 µM; actives 1.8% (n = 5,900);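 active = binding response below 72% of control, or above a set upper limit, though filed actives all read lower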;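 note: 100% = DMSO only wells and 0% = binding blocked by excess unlabeled MEK5; lower values mean stronger disruption of MEK5 binding to MEKK3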
Starred values were filed as active, the others as inactive; . = no result shown; [ ] = dose if it differs, or a comment.

SMILES | MEKK3 PB1 HTS | MEKK2mut PB1 HTS | WT yeast gro inh | ABCG2 block | ABCB1 inh | MEKK2 WT-MEK5 | MEKK2wt confirm | MEKK2mut confirm | MEKK3-MEK5 inh
CC(NC(=O)/C=C/c1ccco1)c1nc2ccccc2n1Cc1c(Cl)cccc1Cl (stereo not drawn) | 101 | 15 | 38 | 1 | 7 | 104 | . | . | .
Cc1cccc(OCc2nnc(SCC(=O)NCCc3ccccc3)o2)c1 | 90 | -35 | 3 | 2 | 0 | -7.0*[inhibitor] | 104 | -1 | 103
O=C(Nc1ccc(Cl)cc1)c1ccc(S(=O)(=O)N2CCOCC2)cc1 | 103 | -3 | . | . | . | 100 | . | . | .
COCCn1c(Sc2ccccc2)nc2c1c(=O)[nH]c(=O)n2C | 2.0*[inhibitor] | -21 | 4 | 14 | 1 | 3.0*[inhibitor] | 101 | 3 | 100
CN(C)CCCN(C(=O)CCc1ccccc1)c1nc2ccc(Cl)cc2s1 | 114 | 43 | 91 | 3 | 1 | 164* | 184 | 51 | 111
CCOC(=O)C1(Cc2ccccc2C(F)(F)F)CCN(C2CCN(C(C)=O)CC2)CC1 | 101 | 8 | 3 | 1 | 1 | 111 | . | . | .
O=C(CCn1c(=O)c2cccn2c2cccnc21)N1CCN(c2cccc(Cl)c2)CC1 | 98 | 2 | . | . | . | 100 | . | . | .
CSCC[C@H](NC(=O)c1cc([N+](=O)[O-])ccc1Cl)c1nc2ccccc2[nH]1 | 143* | 1 | 0 | 5 | 2 | 109 | 97 | 3 | 100
CN(C(=S)Nc1ccc(SC(F)F)cc1)c1ccc(O)cc1 | 133* | 0 | 87* | 22 | 1 | 107 | 113 | 6 | 102
CC(C)COC(=O)c1nnsc1NC(=O)Nc1ccccc1 | 76*[inhibitor] | -13 | -12 | 38 | 0 | 81 | 96 | -6 | 103
Cn1ccnc1SCC(=O)c1ccc([N+](=O)[O-])cc1 | 96 | -2 | 2 | 6 | 0 | 93 | . | . | .
O=C(O)c1ccc(Oc2ccc(C(F)(F)F)cn2)cc1 | 91 | -9 | -9 | 1 | 0 | 84 | . | . | .
CN(C)S(=O)(=O)N1CCN(CC(O)COc2ccc3cc(Br)ccc3c2)CC1 (stereo not drawn) | 107 | 19 | 98* | 17 | 1 | 134* | 151 | 27 | 112
Cc1cc(C)cc(Oc2ccc(NC(=O)C3CC=CCC3C(=O)O)cc2)c1 (stereo not drawn) | 75*[inhibitor] | -4 | 1 | 2 | 0 | 87 | 102 | -3 | 101
Cc1nc([N+](=O)[O-])c(Br)n1CC(=O)c1ccc(Br)cc1 | 133* | 6 | 34 | 3 | 1 | 126 | 93 | -12 | 95
O=C(N/N=C/c1c(O)n(-c2ccc(Cl)cn2)c(=O)c2ccccc12)c1ccncc1 | 135* | 0 | 12 | 4 | 0 | 107 | 100 | 1 | 104
COc1ccc(/C=C(\NC(=O)c2ccco2)C(=O)NCc2ccco2)cc1 | 99 | 1 | . | . | . | 98 | . | . | .
Cc1ccc(NC(=O)c2nc[nH]c2C(=O)N[C@@H](C)C(=O)OC(C)(C)C)cc1 | 99 | 1 | . | . | . | 95 | . | . | .
CCCCOc1[nH]c2nc(-c3ccco3)n(Cc3ccco3)c(=N)c2c1C#N | 100 | 4 | -2 | 3 | 1 | 100 | . | . | .
COc1ccc(/C=C/c2noc(-c3ccccc3O)n2)cc1 | 131* | 0 | 23 | 12 | 1 | 106 | 94 | 0 | 98
COC(=O)CN(C#N)c1nc(NC(C)C)nc(NC(C)C)n1 | 106 | 4 | -14 | 1 | 0 | 102 | . | . | .
CN(C)c1ccc(C2/C(=C(/O)c3ccccc3)C(=O)C(=O)N2CCCC(=O)O)cc1 (stereo not drawn) | 107 | -3 | . | . | . | 105 | . | . | .
CCNC(=O)NC(=O)C(C)OC(=O)CCS(=O)(=O)c1ccc(C)cc1 (stereo not drawn) | 97 | -13 | -3 | -1 | -1 | 94 | . | . | .
CCCCNc1cc(C(=O)O)cc(S(N)(=O)=O)c1Oc1ccccc1 | 87 | -1 | 13 | 0 | 1 | 16*[inhibitor] | 94 | -6 | 99
O=C(c1ccc(Cl)cc1Cl)c1ncc(C(F)(F)F)cc1Cl | 106 | 6 | 10 | 4 | 1 | 110 | . | . | .
SMILES | MEKK3 PB1 HTS | MEKK2mut PB1 HTS | WT yeast gro inh | ABCG2 block | ABCB1 inh | MEKK2 WT-MEK5 | MEKK2wt confirm | MEKK2mut confirm | MEKK3-MEK5 inh
CC[C@@H](C(=O)n1nc(C)cc1C)[C@H](NS(=O)(=O)c1ccc(C)cc1)c1ccccc1 | 102 | 1 | -11 | 4 | 3 | 98 | . | . | .
O=C(Nc1ccccc1N1CCOCC1)c1ccc2c(c1)OCCO2 | 104 | 1 | . | . | . | 107 | . | . | .
CCOC(=O)c1c(C)nc2ccccc2c1-c1ccccc1 | 109 | 28 | -6 | 20 | 1 | 118 | . | . | .
O=C(O)c1cccnc1SC1CC(=O)N(c2ccccc2)C1=O (stereo not drawn) | 128* | 33 | . | . | . | 117 | 95 | -7 | 96
CCn1nnc(NC(=O)c2ccco2)n1 | 99 | 1 | . | . | . | 101 | . | . | .
O=C(COc1ccc(F)cc1)N1CCC(Cc2ccccc2)CC1 | 103 | 5 | . | . | . | 102 | . | . | .
COc1ccc(N=C2S/C(=C\c3ccc(Cl)c([N+](=O)[O-])c3)C(=O)N2CCN(C)C)cc1 | 106 | 69* | . | . | . | 182* | 135 | 42 | 103
O=C(c1ccc2snnc2c1)N1CCN(c2ccccc2)CC1 | 129* | 8 | 10 | 1 | 0 | 131 | 92 | -8 | 95
CC1(c2nnc(-c3ccc(F)cc3)o2)CC(c2ccc(F)cc2)=NO1 (stereo not drawn) | 57 | 4 | . | . | . | 52 | . | . | .
N#CC1=C(N)N(c2ncn[nH]2)C2=C(C(=O)CCC2)C1c1ccccc1 (stereo not drawn) | 99 | -1 | -23 | 0 | 0 | 99 | . | . | .
CCN(CC)CCNC(=O)CS(=O)Cc1nc(-c2ccc(C)cc2)oc1C (stereo not drawn) | 97 | -2 | -11 | -2 | 0 | 100 | . | . | .
